Activity calls are given as the source filed them.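 How the source made its calls, unless noted: active means duplicate-averaged activation above buffer control mean plus 5 SD of those controls; inactive means the rest.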
Assays:
[1] = nonspecific flux increase, KCNQ1-free cells – parental CHO cells, counter-screen for KCNQ1 potentiator project (AID 493006); conditions: parental CHO-K1 cells, FluxOR thallium flux, at 10 µM; hits give high values;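 on activation: fluorescence ratio of max minus min over baseline after K+ and Tl+ depolarization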
In short: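 Material: untransfected host CHO-K1 cells with FluxOR thallium dye. Timing: overnight 37 °C plating, 90 min RT dye, 20 min compound. Detection: kinetic FluxOR fluorescence, 10 s baseline, 110 s after stimulus. Read-out basis: max-minus-min fluorescence over baseline, percent of buffer-to-R-L3 span. Replicates: duplicate wells per compound, percent values averaged.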

[2] = target: Potassium voltage-gated channel subfamily KQT member 1 (Homo sapiens) (UniProt P51787); assay: enhancement of KCNQ1 channel thallium flux – FluxOR thallium flux, CHO cells, duplicates, confirmation (AID 493007;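 active means potentiation averaged over duplicate wells exceeding buffer-only control mean by more than 3 SD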;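 on outcome: cells depolarized by a potassium plus thallium sulfate stimulus after compound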); conditions: KCNQ1 cell line, FluxOR thallium flux fluorescence, at 10 µM; hits give high values, % of reference activator effect, buffer zero
Chain of Potassium voltage-gated channel subfamily KQT member 1 (Homo sapiens) (P51787 whole entry, looked up): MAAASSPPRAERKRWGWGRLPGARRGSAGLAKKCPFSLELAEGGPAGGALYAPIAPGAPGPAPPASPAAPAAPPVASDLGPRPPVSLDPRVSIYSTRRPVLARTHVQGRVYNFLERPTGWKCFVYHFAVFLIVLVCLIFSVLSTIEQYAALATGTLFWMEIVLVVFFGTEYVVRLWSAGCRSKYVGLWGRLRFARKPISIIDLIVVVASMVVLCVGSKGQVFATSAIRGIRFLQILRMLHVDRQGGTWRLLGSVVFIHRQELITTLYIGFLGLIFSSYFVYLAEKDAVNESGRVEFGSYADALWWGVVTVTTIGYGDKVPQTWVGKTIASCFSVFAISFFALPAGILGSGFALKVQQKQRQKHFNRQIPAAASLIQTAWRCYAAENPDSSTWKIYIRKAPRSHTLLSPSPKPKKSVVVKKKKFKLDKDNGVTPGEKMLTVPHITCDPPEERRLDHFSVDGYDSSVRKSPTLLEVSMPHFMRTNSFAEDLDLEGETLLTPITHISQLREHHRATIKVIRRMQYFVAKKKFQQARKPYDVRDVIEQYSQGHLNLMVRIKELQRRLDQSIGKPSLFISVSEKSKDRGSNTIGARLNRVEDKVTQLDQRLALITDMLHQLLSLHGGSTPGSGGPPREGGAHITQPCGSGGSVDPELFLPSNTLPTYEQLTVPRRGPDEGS
In short: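 Test system – KCNQ1-expressing CHO cell line · Incubation – FluxOR dye loading 90 min, compound exposure 20 min, room temperature · Detection – FluxOR Tl+ flux fluorescence, 10 s baseline plus 110 s recording · Controls – buffer-only wells as 0% and R-L3 activator as 100%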

[3] = target: Potassium voltage-gated channel subfamily KQT member 2 (Rattus norvegicus) (UniProt O88943); assay: KCNQ2 thallium flux enhancement – KCNQ2-CHO-K1 cells, selectivity assay for KCNQ1 potentiator project (AID 493009;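 active means mean duplicate potentiation above the buffer control mean plus 5 SD of buffer wells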;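 further: assay conditions were tuned for KCNQ1 rather than KCNQ2 modulators; signal is max minus min fluorescence divided by baseline after thallium stimulus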); conditions: FluxOR thallium flux fluorescence, at 10 µM; hits give high values, scaled: buffer 0, activator control 100
Chain of Potassium voltage-gated channel subfamily KQT member 2 (Rattus norvegicus) (O88943 whole entry, looked up): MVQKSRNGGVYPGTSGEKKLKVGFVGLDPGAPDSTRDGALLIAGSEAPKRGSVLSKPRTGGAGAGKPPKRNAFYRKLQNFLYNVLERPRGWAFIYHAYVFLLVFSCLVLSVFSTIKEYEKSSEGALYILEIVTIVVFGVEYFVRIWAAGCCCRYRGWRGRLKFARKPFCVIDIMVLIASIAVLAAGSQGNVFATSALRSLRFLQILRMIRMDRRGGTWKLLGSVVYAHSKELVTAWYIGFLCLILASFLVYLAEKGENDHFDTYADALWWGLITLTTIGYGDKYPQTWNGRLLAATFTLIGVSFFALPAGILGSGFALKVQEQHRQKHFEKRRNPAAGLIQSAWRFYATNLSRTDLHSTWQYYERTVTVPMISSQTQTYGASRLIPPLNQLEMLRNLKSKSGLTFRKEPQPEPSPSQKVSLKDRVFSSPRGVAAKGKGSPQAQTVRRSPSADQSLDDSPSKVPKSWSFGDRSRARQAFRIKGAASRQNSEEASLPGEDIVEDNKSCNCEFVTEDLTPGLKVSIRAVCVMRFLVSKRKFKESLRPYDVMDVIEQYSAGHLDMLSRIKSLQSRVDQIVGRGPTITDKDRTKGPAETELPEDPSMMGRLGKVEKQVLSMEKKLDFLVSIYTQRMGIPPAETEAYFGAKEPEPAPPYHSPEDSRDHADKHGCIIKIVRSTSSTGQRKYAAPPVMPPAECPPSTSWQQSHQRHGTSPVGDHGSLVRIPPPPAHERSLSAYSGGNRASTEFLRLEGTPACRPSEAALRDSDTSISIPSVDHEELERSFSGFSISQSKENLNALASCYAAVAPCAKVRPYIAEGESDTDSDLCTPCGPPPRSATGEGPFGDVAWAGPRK

[4] = target: Potassium voltage-gated channel subfamily KQT member 1 (Homo sapiens) (UniProt P51787); assay: KCNQ1 activators by electrophysiology – IonWorks patch clamp, KCNQ1-CHO cells, orthogonal assay for KCNQ1 potentiator project, confirmation (AID 493184;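 active means current rise at least 3 SD above the untreated control mean in each of two repeat wells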;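 on current potentiation: percent change of the same well's current before compound addition so 0% = no change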); conditions: automated patch clamp current, at 10 µM; hits give high values
In short: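 Read-out: Percent current increase versus pre-compound level | Assay system: CHO cells carrying KCNQ1 | Measured by: Automated perforated-patch electrophysiology | Medium: External bath solution at pH 7.4 | Dosing: One dose, 10 µM final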

| SMILES | outcome [1] | outcome [2] | outcome [3] | outcome [4] | activation [1] | potentiation [2] | potentiation [3] | current potentiation [4] |
| --- | --- | --- | --- | --- | --- | --- | --- | --- |
| Cc1[nH][nH]c(=O)c1C(c1ccc(-c2ccc(F)cc2)o1)c1c(C)[nH][nH]c1=O | inactive | inactive | inactive | inactive |  |  |  |  |
| CSc1nsc(SCC(=O)Nc2ccccc2)n1 | inactive | inactive | inactive | inactive |  |  |  |  |
| Oc1c(Cl)cc(Cl)c2cccnc12 |  |  |  | inactive | 148% (active) | 67% (active) | 211% (active) |  |
| Cc1ccc(CSc2nc3ccccc3c(=O)n2CCCC(=O)NCc2ccco2)cc1 | inactive | inactive | inactive | inactive |  |  |  |  |
| CCCn1c(=S)[nH]c2ccc(C(F)(F)F)cc21 |  | inactive | inactive | inactive | 158% (active) |  |  |  |
| CSc1ccc(/C=N/n2c(Cc3ccc(Br)cc3)n[nH]c2=S)cc1 | inactive |  |  | inactive |  | 174% (active) | 168% (active) |  |
| O=C(O)CCC(=O)Nc1ccc(-c2nc3ccc(C(=O)c4ccccc4)cc3[nH]2)cc1 | inactive | inactive | inactive | inactive |  |  |  |  |
| CCOC(=O)Nc1ccc2c(c1)N(CCCN(C)C)c1ccccc1CC2 | inactive | inactive | inactive | inactive |  |  |  |  |
| O=C(NCCCn1ccnc1)c1cc(C2CC2)on1 | inactive | inactive | inactive | inactive |  |  |  |  |
| COc1ccc2c(CCNC(=O)CN3C(=O)c4ccccc4C3=O)c[nH]c2c1 | inactive | inactive | inactive | inactive |  |  |  |  |
| Cc1cccc(C(=O)NNC(=O)C(=O)NC(C)(C)C)c1 |  |  |  | inactive | 159% (active) | 30.5% (active) | 146% (active) |  |
| O=C(Cn1c(=O)oc2ccccc21)N1CCN(c2ccc(N3CCOCC3)nn2)CC1 | inactive | inactive | inactive | inactive |  |  |  |  |
| Oc1c(Cl)cc(Cl)cc1/C=N/c1nccs1 |  | inactive | inactive | inactive | 174% (active) |  |  |  |
| CN(C)CCCN1c2ccccc2Sc2ccc(Cl)cc21 | inactive | inactive | inactive | inactive |  |  |  |  |
| Cc1ccc(-c2ccc(=O)n(Cc3cccc(Br)c3)n2)cc1 | inactive | inactive | inactive | inactive |  |  |  |  |
| C=CCn1c(SCc2ccc(C(=O)O)cc2)nc2sc(C)c(C)c2c1=O |  |  |  | inactive | 216% (active) | 72.5% (active) | 236% (active) |  |
| Cc1ccc(C)c2sc(NC(=O)c3nc4ccccc4s3)nc12 | inactive |  | inactive | inactive |  | 18% (active) |  |  |
| S=c1nc(C2CC2)[nH]c2ccccc12 |  |  |  | inactive | 414% (active) | 83.5% (active) | 351% (active) |  |
| CCOc1ncccc1C(=O)OCc1ccc(C#N)cc1 |  |  |  | inactive | 286% (active) | 114% (active) | 392% (active) |  |
| COc1ccc(-c2oc3ccccc3c(=O)c2OC(C)=O)cc1 |  | inactive |  | inactive | 144% (active) |  | 161% (active) |  |
| Cc1ccc(-c2cc(-c3n[nH]c(=S)o3)c3ccccc3n2)cc1 |  |  |  |  | 468% (active) | 260% (active) | 512% (active) | 18.8% (active) |
| O=C(NC(=S)Nc1ccccc1N1CCOCC1)c1cccc([N+](=O)[O-])c1 | inactive | inactive | inactive | inactive |  |  |  |  |
| Cc1cc(C)cc(OCC(O)Cn2nc(C)cc2C)c1 (stereo not given) | inactive | inactive | inactive | inactive |  |  |  |  |
| Oc1c(N=NC(=S)Nc2ccccc2F)c2ccccc2n1Cc1ccc(F)cc1 | inactive |  | inactive | inactive |  | 19.5% (active) |  |  |
| Cc1ccc(CN2C(=O)CC(Nc3ccc(N4CCOCC4)cc3)C2=O)cc1 (stereo not given) | inactive | inactive | inactive | inactive |  |  |  |  |
| COC(=O)c1sccc1NC(=S)NCc1ccc(Cl)cc1 |  |  | inactive | inactive | 144% (active) | 62.5% (active) |  |  |
| CC(C)c1nc2n[nH]c(N)c2c2c1CSC(C)(C)C2 | inactive |  | inactive | inactive |  | 31.5% (active) |  |  |
| CSc1nccc(-c2nn(-c3ccc(C)cc3)ccc2=O)n1 | inactive | inactive | inactive | inactive |  |  |  |  |
| O=C(COC(=O)C1C2CC3OC(=O)C1C3C2)Nc1ccc(Cl)cc1 (stereo not given) | inactive | inactive | inactive | inactive |  |  |  |  |
| Cc1nc(-c2nc(-c3c(C(=O)NNC(=O)c4ccc(Cl)cc4)noc3C)cs2)cs1 |  |  |  | inactive | 140% (active) | 54.5% (active) | 184% (active) |  |
